ChEMBL document CHEMBL2384998, “Modular, efficient synthesis of asymmetrically substituted piperazine scaffolds as potent calcium channel blockers” (Bioorg Med Chem Lett, 2013)

Tests used:
[1] = biological target: Voltage-dependent N-type calcium channel subunit alpha-1B (Rattus norvegicus, UniProt Q02294); experiment: Inhibition of rat brain Cav2.2 N-type channel expressed in HEK cells after 20 mins by FLIPR assay; type: cell-based, HEK293
Method in brief: (§1)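 Fluorescence Ca²⁺ influx read by FLIPR with the Ca²⁺ indicator dye Fluo-4. Each compound was tested as an 8-point concentration-response profile spanning 0.003–10 μM, giving IC50. Membrane potential and channel state were set by changing the external potassium ion concentration.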

[2] = organism: Rattus norvegicus; experiment: Selectivity ratio of IC50 for rat cardiac Cav1.2 L-type channel to IC50 for rat brain Cav2.2 N-type channel
[3] = biological target: Voltage-dependent L-type calcium channel subunit alpha-1C (Rattus norvegicus, UniProt P22002); experiment: Inhibition of rat cardiac Cav1.2 L-type channel expressed in HEK cells after 20 mins by FLIPR assay; type: cell-based, HEK293; method in brief: as §1
Sequence of Voltage-dependent L-type calcium channel subunit alpha-1C (P22002 whole entry): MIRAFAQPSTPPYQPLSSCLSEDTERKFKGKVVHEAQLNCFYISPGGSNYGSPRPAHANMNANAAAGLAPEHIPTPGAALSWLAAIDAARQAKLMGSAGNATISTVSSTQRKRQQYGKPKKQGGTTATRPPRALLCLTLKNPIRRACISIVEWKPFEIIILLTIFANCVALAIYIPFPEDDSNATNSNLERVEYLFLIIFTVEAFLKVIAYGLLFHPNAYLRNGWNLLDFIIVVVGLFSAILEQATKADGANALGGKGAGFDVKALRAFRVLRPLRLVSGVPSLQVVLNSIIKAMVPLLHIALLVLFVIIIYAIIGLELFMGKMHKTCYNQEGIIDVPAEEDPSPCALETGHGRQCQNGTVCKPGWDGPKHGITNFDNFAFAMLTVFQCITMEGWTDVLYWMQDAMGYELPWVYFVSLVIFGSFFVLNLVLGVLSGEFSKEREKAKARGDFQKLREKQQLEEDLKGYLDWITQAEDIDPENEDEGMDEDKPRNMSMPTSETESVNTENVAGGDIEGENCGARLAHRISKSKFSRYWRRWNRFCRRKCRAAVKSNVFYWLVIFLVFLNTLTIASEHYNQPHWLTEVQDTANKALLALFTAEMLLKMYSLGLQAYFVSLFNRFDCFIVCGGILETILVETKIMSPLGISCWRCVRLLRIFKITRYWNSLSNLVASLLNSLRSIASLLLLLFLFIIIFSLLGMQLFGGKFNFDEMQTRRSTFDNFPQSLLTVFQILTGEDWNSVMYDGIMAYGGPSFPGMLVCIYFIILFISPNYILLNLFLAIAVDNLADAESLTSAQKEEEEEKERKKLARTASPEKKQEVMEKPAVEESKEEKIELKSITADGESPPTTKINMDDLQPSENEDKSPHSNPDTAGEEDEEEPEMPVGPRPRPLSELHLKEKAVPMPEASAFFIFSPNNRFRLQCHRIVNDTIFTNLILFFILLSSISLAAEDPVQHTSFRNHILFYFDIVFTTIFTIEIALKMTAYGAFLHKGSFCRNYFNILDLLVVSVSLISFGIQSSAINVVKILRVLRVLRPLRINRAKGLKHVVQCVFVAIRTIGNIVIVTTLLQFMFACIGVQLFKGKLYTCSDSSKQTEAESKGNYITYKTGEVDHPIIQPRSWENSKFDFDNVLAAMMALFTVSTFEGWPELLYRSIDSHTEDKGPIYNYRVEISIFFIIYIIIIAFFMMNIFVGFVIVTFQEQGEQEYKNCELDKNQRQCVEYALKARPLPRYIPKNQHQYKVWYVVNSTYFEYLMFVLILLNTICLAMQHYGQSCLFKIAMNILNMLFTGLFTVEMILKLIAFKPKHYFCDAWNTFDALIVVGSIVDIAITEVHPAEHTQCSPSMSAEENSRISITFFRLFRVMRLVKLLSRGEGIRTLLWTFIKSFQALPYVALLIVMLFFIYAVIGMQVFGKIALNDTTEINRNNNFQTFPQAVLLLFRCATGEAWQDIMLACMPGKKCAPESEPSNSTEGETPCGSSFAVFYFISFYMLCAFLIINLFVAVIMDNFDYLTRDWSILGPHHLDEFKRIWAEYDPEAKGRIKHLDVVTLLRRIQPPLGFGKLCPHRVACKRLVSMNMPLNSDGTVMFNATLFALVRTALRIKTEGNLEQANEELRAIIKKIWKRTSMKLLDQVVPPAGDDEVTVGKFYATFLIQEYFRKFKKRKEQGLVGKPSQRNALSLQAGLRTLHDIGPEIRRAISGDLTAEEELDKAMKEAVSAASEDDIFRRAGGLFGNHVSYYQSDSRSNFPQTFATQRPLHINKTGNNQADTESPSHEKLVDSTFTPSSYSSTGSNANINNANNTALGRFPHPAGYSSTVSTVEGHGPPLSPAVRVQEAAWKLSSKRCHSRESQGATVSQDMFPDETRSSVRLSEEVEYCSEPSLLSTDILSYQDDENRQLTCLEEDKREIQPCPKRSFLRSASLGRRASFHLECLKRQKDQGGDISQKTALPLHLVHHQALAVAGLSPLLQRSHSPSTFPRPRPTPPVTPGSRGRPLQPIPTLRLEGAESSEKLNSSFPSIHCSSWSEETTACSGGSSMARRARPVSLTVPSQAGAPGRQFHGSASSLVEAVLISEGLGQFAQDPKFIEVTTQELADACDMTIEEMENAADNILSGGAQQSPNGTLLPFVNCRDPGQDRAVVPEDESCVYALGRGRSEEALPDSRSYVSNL

Sequence of Voltage-dependent N-type calcium channel subunit alpha-1B (Q02294 whole entry): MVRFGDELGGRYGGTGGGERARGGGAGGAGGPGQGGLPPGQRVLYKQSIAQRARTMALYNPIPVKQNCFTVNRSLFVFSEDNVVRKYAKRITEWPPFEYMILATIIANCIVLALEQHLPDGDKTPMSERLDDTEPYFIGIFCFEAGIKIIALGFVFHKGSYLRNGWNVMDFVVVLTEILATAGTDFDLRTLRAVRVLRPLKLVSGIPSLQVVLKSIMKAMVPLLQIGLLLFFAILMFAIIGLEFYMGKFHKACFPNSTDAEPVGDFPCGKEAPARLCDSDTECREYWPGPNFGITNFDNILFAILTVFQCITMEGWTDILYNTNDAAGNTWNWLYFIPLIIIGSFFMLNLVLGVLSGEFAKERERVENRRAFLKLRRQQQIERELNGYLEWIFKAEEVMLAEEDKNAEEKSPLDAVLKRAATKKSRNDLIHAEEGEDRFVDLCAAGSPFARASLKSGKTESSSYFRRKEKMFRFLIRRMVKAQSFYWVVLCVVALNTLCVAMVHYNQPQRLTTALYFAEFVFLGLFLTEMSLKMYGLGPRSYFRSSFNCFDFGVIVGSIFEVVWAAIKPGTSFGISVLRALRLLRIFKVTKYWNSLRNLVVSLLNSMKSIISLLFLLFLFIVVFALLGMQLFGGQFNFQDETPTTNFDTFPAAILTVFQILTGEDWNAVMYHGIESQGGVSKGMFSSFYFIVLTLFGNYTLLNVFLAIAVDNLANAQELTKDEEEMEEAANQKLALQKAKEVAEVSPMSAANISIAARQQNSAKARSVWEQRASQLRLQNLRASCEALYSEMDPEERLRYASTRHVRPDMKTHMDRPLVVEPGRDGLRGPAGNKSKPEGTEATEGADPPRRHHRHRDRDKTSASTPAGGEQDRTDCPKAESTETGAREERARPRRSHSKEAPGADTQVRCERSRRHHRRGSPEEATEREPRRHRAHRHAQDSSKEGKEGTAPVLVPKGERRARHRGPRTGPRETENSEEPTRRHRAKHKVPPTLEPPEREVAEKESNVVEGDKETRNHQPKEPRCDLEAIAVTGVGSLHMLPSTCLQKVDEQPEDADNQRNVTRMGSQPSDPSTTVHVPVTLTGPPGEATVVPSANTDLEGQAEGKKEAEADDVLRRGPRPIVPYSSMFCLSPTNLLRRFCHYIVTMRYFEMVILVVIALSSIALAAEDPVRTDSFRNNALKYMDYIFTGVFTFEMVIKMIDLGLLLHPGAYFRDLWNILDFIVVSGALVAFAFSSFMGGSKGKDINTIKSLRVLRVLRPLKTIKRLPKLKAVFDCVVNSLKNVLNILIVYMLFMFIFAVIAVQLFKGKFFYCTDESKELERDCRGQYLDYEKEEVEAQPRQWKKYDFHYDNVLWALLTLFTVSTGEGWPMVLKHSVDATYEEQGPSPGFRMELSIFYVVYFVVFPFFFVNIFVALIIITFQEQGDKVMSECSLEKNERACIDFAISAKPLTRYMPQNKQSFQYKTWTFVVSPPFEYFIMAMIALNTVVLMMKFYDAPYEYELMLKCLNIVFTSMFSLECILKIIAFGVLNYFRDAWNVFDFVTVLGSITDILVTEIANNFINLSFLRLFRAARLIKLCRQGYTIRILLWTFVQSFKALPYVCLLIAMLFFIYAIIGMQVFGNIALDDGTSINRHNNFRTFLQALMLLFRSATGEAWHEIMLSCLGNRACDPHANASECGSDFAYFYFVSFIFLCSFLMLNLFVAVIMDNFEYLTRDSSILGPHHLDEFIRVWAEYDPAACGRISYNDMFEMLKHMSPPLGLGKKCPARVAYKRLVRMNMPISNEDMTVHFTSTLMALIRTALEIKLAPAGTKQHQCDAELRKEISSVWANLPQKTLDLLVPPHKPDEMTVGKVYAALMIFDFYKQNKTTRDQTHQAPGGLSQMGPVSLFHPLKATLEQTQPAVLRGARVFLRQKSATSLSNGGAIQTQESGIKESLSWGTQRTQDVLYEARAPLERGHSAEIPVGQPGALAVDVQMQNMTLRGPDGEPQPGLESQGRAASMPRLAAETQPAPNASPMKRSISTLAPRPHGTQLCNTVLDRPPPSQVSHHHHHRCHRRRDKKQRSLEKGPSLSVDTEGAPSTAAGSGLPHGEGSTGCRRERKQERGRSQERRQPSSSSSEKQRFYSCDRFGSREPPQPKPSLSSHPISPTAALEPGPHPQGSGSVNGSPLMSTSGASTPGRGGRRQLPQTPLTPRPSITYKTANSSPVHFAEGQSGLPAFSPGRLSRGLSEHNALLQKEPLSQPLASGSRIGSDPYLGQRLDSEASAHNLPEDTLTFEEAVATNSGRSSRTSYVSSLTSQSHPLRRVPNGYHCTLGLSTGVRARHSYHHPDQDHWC

Compound	IC50 [1] [µM]	Ratio IC50 [2]	IC50 [3] [µM]
CCCCC[C@@H]1CN[C@H](C)CN1C(c1ccccc1)c1ccccc1 (relative stereo)	2.4	0.7	1.78
C[C@@H]1CN(Cc2ccc(F)cc2)[C@H](Cc2ccccc2)CN1C(=O)C(c1ccccc1)c1ccccc1 (relative stereo)	10		
C[C@@H]1CN(C(c2ccccc2)c2ccccc2)[C@H](CCCO[Si](C)(C)C(C)(C)C)CN1 (relative stereo)	10	0.7	6.8
C[C@@H]1CN(Cc2ccc(F)cc2)[C@H](Cc2ccccc2)CN1S(=O)(=O)c1ccc(C(F)(F)F)cc1 (relative stereo)	10	1	10
C[C@@H]1CN(Cc2ccc(F)cc2)[C@H](Cc2ccccc2)CN1 (relative stereo)	8.37	1.2	10
C[C@@H]1CN(Cc2ccccc2)[C@H](Cc2ccccc2)CN1 (relative stereo)	10	1	10
Cc1ccc(S(=O)(=O)N2C[C@@H](CCCO[Si](C)(C)C(C)(C)C)N(C(c3ccccc3)c3ccccc3)C[C@H]2C)cc1 (relative stereo)	2.6	2	5.1
C[C@@H]1CN(C(c2ccccc2)c2ccccc2)[C@H](CCCCO[Si](C)(C)C(C)(C)C)CN1S(=O)(=O)c1ccc(C(F)(F)F)cc1 (relative stereo)	10	1	10
C[C@@H]1CN(C(c2ccccc2)c2ccccc2)[C@H](CCCCO)CN1 (relative stereo)	0.85	6	5.4
C[C@@H]1CN(Cc2ccccc2)[C@H](Cc2ccccc2)CN1S(=O)(=O)c1ccc(C(F)(F)F)cc1 (relative stereo)	10	1	10
Cc1ccc(S(=O)(=O)N2C[C@@H](CCCCO[Si](C)(C)C(C)(C)C)N(C(c3ccccc3)c3ccccc3)C[C@H]2C)cc1 (relative stereo)	4.7	1.7	8.2
CCCCC[C@@H]1CN[C@H](C)CN1Cc1ccccc1 (relative stereo)	9.84	0.9	9.23
C[C@@H]1CN(C(c2ccccc2)c2ccccc2)[C@H](CCCCO[Si](C)(C)C(C)(C)C)CN1 (relative stereo)	1.07	1.4	1.53
C[C@@H]1CN(Cc2ccccc2)[C@H](CCCCO[Si](C)(C)C(C)(C)C)CN1 (relative stereo)	4.85	0.7	3.34
CCCCCCCCC[C@@H]1CN[C@H](C)CN1Cc1ccccc1 (relative stereo)	10	0.6	5.6
C[C@@H]1CN(Cc2ccccc2)[C@H](CCCCO)CN1 (relative stereo)	9.6		10
C[C@@H]1CN(C(c2ccccc2)c2ccccc2)[C@H](Cc2ccccc2)CN1	4.34	0.4	1.78
